{"source": "ChEMBL document CHEMBL1146721", "about": "“Discovery and structure-activity relationship of coumarin derivatives as TNF-alpha inhibitors” (Bioorg Med Chem Lett, 2004)"}
{"system": "Rattus norvegicus", "experiment": "Tested in vivo for inhibition of serum tumor necrosis factor alpha production in rats at 100 ug/kg subcutaneous dose", "assay_type": "functional", "details": "sc", "in_short": "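LPS (E. coli B055/B5, 0.1 mg/kg) challenge given […] subcutaneous test compound, usually in 20% EtOH/80% PEG400; pyridine-containing compounds were given in saline as HCl salts formed in situ. Serum TNF-α was measured by ELISA 90 min later. Percent inhibition was calculated against an untreated control.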", "units": {"inhibition in vivo at 0.1 mg/kg": "%"}}
{"smiles": "C[C@@H]1C[C@H]2[C@@H]3CCC4=CC(=O)C=C[C@]4(C)[C@@]3(F)[C@@H](O)C[C@]2(C)[C@@]1(O)C(=O)CO", "note": "[DEXAMETHASONE]", "inhibition in vivo at 0.1 mg/kg": 99}
{"system": "Rattus norvegicus", "experiment": "Tested in vivo for inhibition of serum tumor necrosis factor alpha production in rats at 100 mg/kg subcutaneous dose", "assay_type": "functional", "details": "sc", "in_short": "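LPS (E. coli B055/B5, 0.1 mg/kg) challenge given […] sc compound, usually in 20% EtOH/80% PEG400; pyridine-containing compounds given in saline as in situ HCl salts. Serum TNF-α measured by ELISA 90 min later. Percent inhibition at 100 mg/kg calculated against an untreated control.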", "units": {"inhibition in vivo at 100 mg/kg": "%"}}
{"smiles": "Cc1c(Cc2cccnc2)c(=O)oc2cc(OC(=O)N(C)C)ccc12", "inhibition in vivo at 100 mg/kg": 86}
{"smiles": "Cc1c(Cc2ccc(F)cc2)c(=O)oc2cc(OC(=O)N(C)C)ccc12", "inhibition in vivo at 100 mg/kg": 42}
{"smiles": "Cc1c(Cc2ccccc2)c(=O)oc2cc(OC(=O)N(C)C)c(Cl)cc12", "inhibition in vivo at 100 mg/kg": 57}
{"smiles": "Cc1c(Cc2cccnc2)c(=O)oc2cc(OC(=O)N(C)C)c(Cl)cc12", "inhibition in vivo at 100 mg/kg": 86}
{"system": "PBMC", "experiment": "In vitro inhibition of tumor necrosis factor alpha production in LPS-challenged human peripheral blood mononuclear cells", "assay_type": "functional, cell-based", "details": "not given", "in_short": "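Human PBMC at 5 × 10⁵ cells/mL in RPMI1640 with 5% heat-inactivated FCS and antibiotics, pretreated with compound in DMSO for 60 min at 37 °C. Then stimulated with Salmonella minnesota R595 LPS (final 100 ng/mL) and cultured overnight. Supernatant TNF-α measured by human TNF-α ELISA; IC50 derived.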", "units": {"IC50": "µM"}}
{"smiles": "Cc1c(Cc2ccccc2)c(=O)oc2c(C)c(OC(=O)N(C)C)ccc12", "IC50": 10.3}
{"smiles": "Cc1c(Cc2ccccc2)c(=O)oc2cc(OC(=O)N(C)C)c(I)cc12", "IC50": 0.06}
{"smiles": "CN(C)C(=O)Oc1ccc2c(CC(O)c3ccc(C#N)cc3)c(Cc3ccccc3)c(=O)oc2c1", "note": "(stereo not drawn)", "IC50": 28.3}
{"smiles": "Cc1c(Cc2cccnc2)c(=O)oc2cc(OC(=O)N(C)C)ccc12", "IC50": 2.7}
{"smiles": "Cc1c(-c2ccc(N)cc2)c(=O)oc2cc(OC(=O)N(C)C)ccc12", "IC50": 5.2}
{"smiles": "CN(C)C(=O)Oc1ccc2c(-c3ccc(F)cc3)c(Cc3ccccc3)c(=O)oc2c1", "IC50": 41.7}
{"smiles": "Cc1c(Cc2ccccc2)c(=O)oc2cc(OC(=O)N(C)C)c(C#N)cc12", "IC50": 0.85}
{"smiles": "CN(C)C(=O)Oc1ccc2cc(Cc3ccccc3)c(=O)oc2c1", "IC50": "> 50"}
{"smiles": "CCc1c(Cc2ccccc2)c(=O)oc2cc(OC(=O)N(C)C)ccc12", "IC50": 1.7}
{"smiles": "C=CCCC(O)Cc1c(Cc2ccccc2)c(=O)oc2cc(OC(=O)N(C)C)ccc12", "note": "(stereo not drawn)", "IC50": 48.4}
{"smiles": "Cc1c(Cc2ccccc2)c(=O)oc2cc(OC(=O)N(C)C)c(C(=O)O)cc12", "IC50": "> 50"}
{"smiles": "CCOC(=O)CC(=O)Nc1cccc(Cc2c(C)c3cc(Cl)c(OC(=O)N(C)C)cc3oc2=O)c1", "IC50": 0.05}
{"smiles": "CN(C)C(=O)Oc1ccc2c(CCO)c(Cc3ccccc3)c(=O)oc2c1", "IC50": 2.1}
{"smiles": "CN(C)C(=O)Oc1ccc2c(CCc3ccccc3)c(Cc3ccccc3)c(=O)oc2c1", "IC50": "> 50"}
{"smiles": "COC(=O)c1ccc(-c2c(C)c3ccc(OC(=O)N(C)C)cc3oc2=O)cc1", "IC50": "≥ 50"}
{"smiles": "CN(C)C(=O)Oc1ccc2c(C(F)(F)F)c(Cc3ccc(F)cc3)c(=O)oc2c1", "IC50": "> 50"}
{"smiles": "COc1cc2c(C)c(Cc3ccccc3)c(=O)oc2cc1OC(=O)N(C)C", "IC50": 0.58}
{"smiles": "Cc1c(CCc2ccccc2)c(=O)oc2cc(OC(=O)N(C)C)ccc12", "IC50": "> 50"}
{"smiles": "CN(C)C(=O)Oc1ccc2c(CC(O)c3nccs3)c(Cc3ccccc3)c(=O)oc2c1", "note": "(stereo not drawn)", "IC50": 16.5}
{"smiles": "Cc1c(Cc2ccccc2)c(=O)oc2cc(OC(=O)N(C)C)c([N+](=O)[O-])cc12", "IC50": 0.12}
{"smiles": "CCCCCc1c(C)c2ccc(OC(=O)N(C)C)cc2oc1=O", "IC50": 22.8}
{"smiles": "COc1cc(OC(=O)N(C)C)cc2oc(=O)c(Cc3ccccc3)c(C)c12", "IC50": "> 50"}
{"smiles": "Cc1c(Cc2ccccc2)c(=O)oc2cc(OC(=O)N(C)C)c(C=O)cc12", "IC50": 9.8}
{"smiles": "Cc1c(CN2CCOCC2)c(=O)oc2cc(OC(=O)N(C)C)ccc12", "IC50": "> 50"}
{"smiles": "Cc1cc(=O)oc2cc(OC(=O)N(C)C)ccc12", "IC50": "> 50"}
{"smiles": "Cc1c(CN2CCCCC2)c(=O)oc2cc(OC(=O)N(C)C)ccc12", "IC50": "> 50"}
{"smiles": "CCc1cc2c(C)c(Cc3ccccc3)c(=O)oc2cc1OC(=O)N(C)C", "IC50": 4.6}
{"smiles": "CN(C)C(=O)Oc1ccc2c(C(=O)O)c(Cc3ccccc3)c(=O)oc2c1", "IC50": "> 50"}
{"smiles": "Cc1c(CC2CCCCC2)c(=O)oc2cc(OC(=O)N(C)C)ccc12", "IC50": 7.2}
{"smiles": "Cc1c(Cc2ccccn2)c(=O)oc2cc(OC(=O)N(C)C)ccc12", "IC50": 6.5}
{"smiles": "CN(C)C(=O)Oc1ccc2c(CC(O)C3CCCCC3)c(Cc3ccccc3)c(=O)oc2c1", "note": "(stereo not drawn)", "IC50": "> 50"}
{"smiles": "Cc1c(-c2cccc(C(F)(F)F)c2)c(=O)oc2cc(OC(=O)N(C)C)ccc12", "IC50": "> 50"}
{"smiles": "CN(C)C(=O)Oc1ccc2c(-c3ccncc3)c(Cc3ccccc3)c(=O)oc2c1", "IC50": 4.9}
{"smiles": "Cc1c(Cc2ccc(F)cc2)c(=O)oc2cc(OC(=O)N(C)C)ccc12", "IC50": 0.32}
{"smiles": "CN(C)C(=O)Oc1ccc2c(-c3ccccc3F)c(Cc3ccccc3)c(=O)oc2c1", "IC50": 4.9}
{"smiles": "CN(C)C(=O)Oc1ccc2c(-c3ccccc3)c(Cc3ccc(F)cc3)c(=O)oc2c1", "IC50": 1.7}
{"smiles": "Cc1c(-c2ccc(C(F)(F)F)cc2)c(=O)oc2cc(OC(=O)N(C)C)ccc12", "IC50": "> 50"}
{"smiles": "Cc1c(C)c2ccc(OC(=O)N(C)C)cc2oc1=O", "IC50": "≥ 50"}
{"smiles": "COc1ccccc1-c1c(C)c2ccc(OC(=O)N(C)C)cc2oc1=O", "IC50": 7.5}
{"smiles": "COC(=O)c1cccc(-c2c(C)c3ccc(OC(=O)N(C)C)cc3oc2=O)c1", "IC50": 1.7}
{"smiles": "Cc1c(Cc2ccccc2)c(=O)oc2cc(OC(=O)N(C)C)c(C(C)C)cc12", "IC50": 40.1}
{"smiles": "Cc1cc2c(C)c(Cc3ccccc3)c(=O)oc2cc1OC(=O)N(C)C", "IC50": 0.4}
{"smiles": "CCCCCCc1c(C)c2ccc(OC(=O)N(C)C)cc2oc1=O", "IC50": 25.4}
{"smiles": "CCCCc1c(C)c2ccc(OC(=O)N(C)C)cc2oc1=O", "IC50": 24.7}
{"smiles": "Cc1c(-c2ccccc2)c(=O)oc2cc(OC(=O)N(C)C)ccc12", "IC50": "> 50"}
{"smiles": "Cc1c(Cc2ccccc2)c(=O)oc2cc(OC(=O)N(C)C)c(Cl)cc12", "IC50": 0.09}
{"smiles": "CCCc1c(Cc2ccccc2)c(=O)oc2cc(OC(=O)N(C)C)ccc12", "IC50": 0.78}
{"smiles": "CN(C)C(=O)Oc1ccc2c(-c3ccccn3)c(Cc3ccccc3)c(=O)oc2c1", "IC50": 18.7}
{"smiles": "COc1cccc(-c2c(C)c3ccc(OC(=O)N(C)C)cc3oc2=O)c1", "IC50": 3.2}
{"smiles": "Cc1c(Cc2ccccc2)c(=O)oc2cc(OC(=O)N(C)C)cc(F)c12", "IC50": 0.44}
{"smiles": "CC(=O)Nc1cccc(Cc2c(C)c3cc(Cl)c(OC(=O)N(C)C)cc3oc2=O)c1", "IC50": 0.31}
{"smiles": "Cc1c(-c2cccc(N)c2)c(=O)oc2cc(OC(=O)N(C)C)ccc12", "IC50": 2.7}
{"smiles": "Cc1c(Cc2ccncc2)c(=O)oc2cc(OC(=O)N(C)C)c(Cl)cc12", "IC50": 0.13}
{"smiles": "CN(C)C(=O)Oc1ccc2c(-c3ccc(C(F)(F)F)cc3)c(Cc3ccccc3)c(=O)oc2c1", "IC50": "> 50"}
{"smiles": "CN(C)C(=O)Oc1ccc2c(-c3cccc(C(F)(F)F)c3)c(Cc3ccccc3)c(=O)oc2c1", "IC50": "> 50"}
{"smiles": "Cc1c(Cc2ccccc2)c(=O)oc2cc(OC(=O)N(C)C)ccc12", "IC50": 1.8}
{"smiles": "Cc1c(Cc2cccnc2)c(=O)oc2cc(OC(=O)N(C)C)c(Cl)cc12", "IC50": 0.45}
{"smiles": "Cc1c(-c2ccccc2N)c(=O)oc2cc(OC(=O)N(C)C)ccc12", "IC50": 2.1}
{"smiles": "Cc1c(Cc2ccncc2)c(=O)oc2cc(OC(=O)N(C)C)ccc12", "IC50": 1.3}
{"smiles": "Cc1c(Cc2ccccc2)c(=O)oc2cc(OC(=O)N(C)C)c(Br)cc12", "IC50": 0.06}
{"smiles": "Cc1c(-c2ccccc2C(F)(F)F)c(=O)oc2cc(OC(=O)N(C)C)ccc12", "IC50": "≥ 50"}
{"smiles": "COc1ccc(-c2c(C)c3ccc(OC(=O)N(C)C)cc3oc2=O)cc1", "IC50": 5.6}
{"smiles": "CCCc1c(Cc2ccc(F)cc2)c(=O)oc2cc(OC(=O)N(C)C)ccc12", "IC50": 1.2}
